Calls of active or inactive are those of the source. The rule behind the calls is not given here.
What was measured:
[1] = target: T1, Cannabinoid receptor 2 (Homo sapiens, UniProt P34972); assay: Displacement of [3H]-CP55940 from human recombinant CB2 receptor expressed in CHO cells membrane by scintillation counting; assay type: cell membranes
[2] = target: T2, Cannabinoid receptor 1 (Homo sapiens, UniProt P21554); assay: Displacement of [3H]-CP55940 from human recombinant CB1 receptor expressed in CHO cells membrane at 1 uM by scintillation counting; assay type: cell membranes
T2 sequence (P21554 whole entry): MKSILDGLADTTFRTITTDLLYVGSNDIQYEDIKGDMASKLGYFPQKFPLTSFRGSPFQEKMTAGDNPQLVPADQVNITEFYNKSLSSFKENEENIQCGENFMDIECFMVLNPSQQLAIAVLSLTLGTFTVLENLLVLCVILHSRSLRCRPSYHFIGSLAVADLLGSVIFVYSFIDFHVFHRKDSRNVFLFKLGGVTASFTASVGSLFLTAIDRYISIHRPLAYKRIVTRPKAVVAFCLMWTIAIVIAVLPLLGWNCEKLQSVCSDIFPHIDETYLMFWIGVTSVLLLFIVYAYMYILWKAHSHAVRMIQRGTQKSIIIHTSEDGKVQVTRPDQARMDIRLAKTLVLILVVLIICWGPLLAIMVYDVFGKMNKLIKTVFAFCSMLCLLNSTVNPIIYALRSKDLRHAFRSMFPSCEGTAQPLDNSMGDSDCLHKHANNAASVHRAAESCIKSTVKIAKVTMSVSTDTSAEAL
Method in brief: (§1)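 Competitive radioligand displacement with [3H]-CP-55,940 at human CB1 or CB2; single-point screen at 1 μM, specific displacement recorded.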

[3] = target: T1, Cannabinoid receptor 2; assay: Displacement of [3H]-CP55940 from human recombinant CB2 receptor expressed in CHO cells membrane at 1 uM by scintillation counting; assay type: cell membranes; method in brief: as §1
[4] = target: T2, Cannabinoid receptor 1; assay: Displacement of [3H]-CP55940 from human recombinant CB1 receptor expressed in CHO cells membrane by scintillation counting; assay type: cell membranes
[5] = target: T1, Cannabinoid receptor 2; assay: Agonist activity at human recombinant CB2 receptor expressed in CHO cells membrane by [35S]-GTPgammaS assay; assay type: functional, cell membranes
[6] = tested on: Mus musculus; assay: Anticolitis activity in TNBS-induced C57Bl6 mouse experimental colitis model assessed as reduction colitis macroscopic scores at 10 mg/kg, ip qd dosed 3 days before colitis induction; assay type: functional; design: scale not given: the % may be the effect or the level left; conditions: route intraperitoneal
Method in brief: (§2)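 TNBS colitis in mice; test agent given ip once daily at 10 mg/kg; mice killed three days after TNBS and colon inflammation parameters assessed; 10 mice per group, mean ± SEM, compared with TNBS plus vehicle.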

[7] = species: Homo sapiens; assay: Selectivity index, ratio of Ki for human recombinant CB1 receptor to KI for human recombinant CB2 receptor
Method in brief: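 Ki at hCB1 and hCB2 from [3H]-CP-55,940 competitive displacement; ratio CB1 Ki/CB2 Ki. Ki at CB1 determined only when 1 μM screen gave >60% displacement.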

[8] = tested on: Mus musculus; assay: Anticolitis activity in TNBS-induced C57Bl6 mouse experimental colitis model assessed as reduction colitis histological scores at 10 mg/kg, ip qd dosed 3 days before colitis induction (reference value: 4.9 score); assay type: functional; conditions: route intraperitoneal; method in brief: as §2
[9] = tested on: Mus musculus; assay: Anticolitis activity in TNBS-induced C57Bl6 mouse experimental colitis model assessed as MPO activity at 10 mg/kg, ip qd dosed 3 days before colitis induction (reference value: 73.7%) score); assay type: functional; conditions: route intraperitoneal; method in brief: as §2
[10] = tested on: Mus musculus; assay: Effect on TNFalpha mRNA expression in TNBS-induced C57Bl6 mouse experimental colitis model at 10 mg/kg, ip qd dosed 3 days before colitis induction by real-time PCR method; assay type: functional, organism-based; design: dose 10 mg/kg; method in brief: as §2
[11] = tested on: Mus musculus; assay: Effect on IL-1beta mRNA expression in TNBS-induced C57Bl6 mouse experimental colitis model at 10 mg/kg, ip qd dosed 3 days before colitis induction by real-time PCR method; assay type: functional, organism-based; design: dose 10 mg/kg; method in brief: as §2
[12] = Fraction unbound in human plasma at 37 degC by equilibrium dialysis method; assay type: ADME, cell-free
Method in brief: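 Plasma protein binding by equilibrium dialysis at 37 °C; free fraction reported.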

[13] = Permeability from apical to basolateral side in human Caco2 cells at 10 uM incubated for 60 mins; assay type: ADME, cell-based; conditions: Caco-2, read-out: permeability
Method in brief: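 Caco-2 permeability: compound at 10 μM, samples at 0 and 60 min.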

[14] = target: MDR1 (ABCB1, P-glycoprotein) (Homo sapiens, UniProt P08183); assay: Inhibition of MDR1 expressed in MDCK2 cells at 10 uM by calcein AM accumulation assay; assay type: cell-based, MDCK-II; conditions: dog, MDCK2 cells expressing MDR1, probe calcein AM
MDR1 (ABCB1, P-glycoprotein), sequence (P08183 whole entry): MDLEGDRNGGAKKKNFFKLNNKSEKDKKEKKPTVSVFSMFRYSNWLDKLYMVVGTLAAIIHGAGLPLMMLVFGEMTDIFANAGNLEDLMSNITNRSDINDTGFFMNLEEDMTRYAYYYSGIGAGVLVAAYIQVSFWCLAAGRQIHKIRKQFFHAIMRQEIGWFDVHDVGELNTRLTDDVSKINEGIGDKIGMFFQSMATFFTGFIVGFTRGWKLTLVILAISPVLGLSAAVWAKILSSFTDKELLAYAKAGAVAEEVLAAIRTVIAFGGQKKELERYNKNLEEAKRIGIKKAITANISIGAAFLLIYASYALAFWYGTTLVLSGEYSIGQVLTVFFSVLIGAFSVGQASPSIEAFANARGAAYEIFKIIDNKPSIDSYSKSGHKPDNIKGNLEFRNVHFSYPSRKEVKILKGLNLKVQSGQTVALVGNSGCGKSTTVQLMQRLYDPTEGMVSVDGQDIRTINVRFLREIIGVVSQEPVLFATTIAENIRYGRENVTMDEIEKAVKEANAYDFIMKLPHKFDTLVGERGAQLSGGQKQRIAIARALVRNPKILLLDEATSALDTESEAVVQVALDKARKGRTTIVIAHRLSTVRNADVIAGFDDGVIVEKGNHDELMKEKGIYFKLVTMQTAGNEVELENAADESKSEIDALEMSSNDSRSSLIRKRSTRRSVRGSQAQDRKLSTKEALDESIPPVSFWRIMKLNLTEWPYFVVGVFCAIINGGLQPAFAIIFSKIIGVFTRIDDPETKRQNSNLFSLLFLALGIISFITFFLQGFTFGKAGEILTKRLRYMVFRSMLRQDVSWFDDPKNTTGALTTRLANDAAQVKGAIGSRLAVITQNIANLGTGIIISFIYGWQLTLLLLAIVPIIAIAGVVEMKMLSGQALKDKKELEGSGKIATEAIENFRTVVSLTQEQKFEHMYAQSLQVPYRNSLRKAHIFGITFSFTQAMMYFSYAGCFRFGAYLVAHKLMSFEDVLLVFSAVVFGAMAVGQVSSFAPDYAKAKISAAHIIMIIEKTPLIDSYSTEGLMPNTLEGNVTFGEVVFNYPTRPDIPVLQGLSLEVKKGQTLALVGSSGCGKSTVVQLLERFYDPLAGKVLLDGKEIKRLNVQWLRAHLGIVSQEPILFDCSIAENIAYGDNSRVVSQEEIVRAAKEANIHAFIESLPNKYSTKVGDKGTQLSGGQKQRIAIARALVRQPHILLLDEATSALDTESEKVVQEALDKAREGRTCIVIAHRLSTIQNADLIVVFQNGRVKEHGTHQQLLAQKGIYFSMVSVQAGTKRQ
Method in brief: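 P-gp interaction tested in MDR1-MDCKII cells via cellular uptake of calcein AM.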

[15] = Stability in human liver microsomes assessed as compound remaining at 1 uM incubated for 60 mins; assay type: ADME, Microsome; conditions: read-out: Stability
Method in brief: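 Incubation at 1 μM with human liver microsomes (0.3 mg/mL), 0 and 60 min; percent parent remaining at 60 min.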

[16] = Intrinsic clearance in mouse liver microsomes at 1 uM; assay type: ADME, Microsome; conditions: read-out: CLH

T1 sequence (P34972 whole entry): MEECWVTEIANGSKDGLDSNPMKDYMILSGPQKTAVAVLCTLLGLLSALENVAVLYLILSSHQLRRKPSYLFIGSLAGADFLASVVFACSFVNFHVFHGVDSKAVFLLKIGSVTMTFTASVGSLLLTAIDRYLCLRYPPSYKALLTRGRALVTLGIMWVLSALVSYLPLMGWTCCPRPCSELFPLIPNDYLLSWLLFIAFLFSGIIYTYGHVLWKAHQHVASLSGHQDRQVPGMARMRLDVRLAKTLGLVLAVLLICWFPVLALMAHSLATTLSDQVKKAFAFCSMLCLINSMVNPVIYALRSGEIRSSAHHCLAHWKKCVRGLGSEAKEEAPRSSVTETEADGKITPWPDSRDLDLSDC

Cc1cc(=O)c(C(=O)NC23CC4CC(CC(C4)C2)C3)cn1CC1OCCO1
Ki [1]: > 1 µM
Activity [2]: > 60%
Activity [3]: > 60%

CCCCCn1cc(C(=O)NC(C)C)c(=O)cc1C
Ki [1]: > 1 µM
Activity [2]: > 60%
Activity [3]: > 60%

CCCCCn1cc(C(=O)NC23CC4CC(CC(C4)C2)C3)c(=O)c(C2CC2)c1C
Ki [4]: 0.105 µM
Ki [1]: 0.0134 µM
Activity [2]: > 60%
Activity [3]: > 60%
EC50 [5]: 0.0885 µM

CCCCCn1cc(C(=O)NCC23CC4CC(CC(C4)C2)C3)c(=O)cc1C(C)(C)C
Ki [4]: > 1 µM
Ki [1]: 0.0102 µM
Activity [2]: > 60%
Activity [3]: > 60%
EC50 [5]: 0.0492 µM
Activity [6]: 62.2%

CCCCCn1cc(C(=O)NN2CCCCC2)c(=O)cc1C
Ki [1]: > 1 µM
Activity [2]: > 60%
Activity [3]: > 60%

CCCCCn1cc(C(=O)NC2C3CC4CC(C3)CC2C4)c(=O)cc1C (stereo unspecified)
Ki [4]: > 1 µM
Ki [1]: 0.00026 µM
Activity [2]: > 60%
Activity [3]: > 60%
EC50 [5]: 0.0384 µM
Ratio Ki [7]: > 3850
Activity [6]: 74.9%

Cc1cc(=O)c(C(=O)NC23CC4CC(CC(C4)C2)C3)cn1CCC1OCCO1
Ki [1]: > 1 µM
Activity [2]: > 60%
Activity [3]: > 60%

COCCCn1cc(C(=O)NC23CC4CC(CC(C4)C2)C3)c(=O)cc1C
Ki [1]: > 1 µM
Activity [2]: > 60%
Activity [3]: > 60%

CCCCCn1cc(C(=O)NC23CC4CC(CC(C4)C2)C3)c(=O)c(I)c1C
Ki [4]: 0.193 µM
Ki [1]: 0.0208 µM
Activity [2]: > 60%
Activity [3]: > 60%
EC50 [5]: 0.0119 µM

CCCCCn1cc(C(=O)Nc2ccccc2)c(=O)cc1C(C)(C)C
Ki [4]: 0.0879 µM
Ki [1]: 0.0092 µM
Activity [2]: > 60%
Activity [3]: > 60%
EC50 [5]: 0.0083 µM

CCCCCn1cc(C(=O)NC2C3CC4CC(C3)CC2C4)c(=O)cc1C(C)(C)C (stereo unspecified)
Ki [4]: 0.562 µM
Ki [1]: 0.0096 µM
Activity [2]: > 60%
Activity [3]: > 60%
EC50 [5]: 0.452 µM
Activity [6]: 51.5%

CCCCCn1cc(C(=O)NC2CCCCC2)c(=O)cc1C
Ki [4]: > 1 µM
Ki [1]: 0.0244 µM
Activity [2]: > 60%
Activity [3]: > 60%
EC50 [5]: 0.0499 µM
Ratio Ki [7]: > 10
Activity [6]: 74.9%

Cc1cc(=O)c(C(=O)NC23CC4CC(CC(C4)C2)C3)cn1CC1CCOCC1
Ki [4]: > 1 µM
Ki [1]: 0.0241 µM
Activity [2]: > 60%
Activity [3]: > 60%
EC50 [5]: 0.0474 µM
Ratio Ki [7]: > 10
Activity [6]: 66.3%

COC(Cn1cc(C(=O)NC23CC4CC(CC(C4)C2)C3)c(=O)cc1C)OC
Ki [1]: > 1 µM
Activity [2]: > 60%
Activity [3]: > 60%

CCCCCn1cc(C(=O)NCC2CC2)c(=O)cc1C(C)(C)C
Ki [4]: 0.176 µM
Ki [1]: 0.0141 µM
Activity [2]: > 60%
Activity [3]: > 60%
EC50 [5]: 0.0278 µM
Ratio Ki [7]: > 10
Activity [6]: 74.9%

CCCCCn1cc(C(=O)NC23CC4CC(CC(C4)C2)C3)c(=O)c(-c2ccncc2)c1C
Activity [8]: 3.1
Activity [9]: 34.1%
Activity [10]: inactive
Activity [11]: inactive
fraction unbound [12]: 0.07
Papp A→B at 1 h, 10 µM [13]: 499 nm/s
inhibition at 10 µM [14]: 33.7%
remaining at 1 h, 1 µM [15]: 1%
microsomal CLint at 1 µM [16]: > 200 µL/min/mg
Ki [4]: > 1 µM
Ki [1]: 0.0365 µM
Activity [2]: > 60%
Activity [3]: > 60%
EC50 [5]: 0.114 µM
Ratio Ki [7]: > 10
Activity [6]: 61.4%

CCCCCn1cc(C(=O)NC23CC4CC(CC(C4)C2)C3)c(=O)c(-c2ccc(CC)cc2)c1C
Ki [4]: > 1 µM
Ki [1]: 0.0543 µM
Activity [2]: > 60%
Activity [3]: > 60%
EC50 [5]: 0.0399 µM

CCCCCn1cc(C(=O)NC23CC4CC(CC(C4)C2)C3)c(=O)cc1C(C)(C)C
fraction unbound [12]: 0.01
Papp A→B at 1 h, 10 µM [13]: 98 nm/s
inhibition at 10 µM [14]: 94.5%
remaining at 1 h, 1 µM [15]: 1%
microsomal CLint at 1 µM [16]: > 200 µL/min/mg
Activity [6]: 19.3%

CCCCCn1cc(C(=O)NC23CC4CC(CC(C4)C2)C3)c(=O)c(-c2cccc(C(C)=O)c2)c1C
Ki [1]: > 1 µM
Activity [2]: > 60%
Activity [3]: > 60%

CCCCCn1cc(C(=O)NC(C)C23CC4CC(CC(C4)C2)C3)c(=O)cc1C (racemic)
Ki [4]: > 1 µM
Ki [1]: 0.0064 µM
Activity [2]: > 60%
Activity [3]: > 60%
EC50 [5]: 0.0842 µM
Ratio Ki [7]: > 10
Activity [6]: 74.9%

C/C=C\n1cc(C(=O)NC23CC4CC(CC(C4)C2)C3)c(=O)cc1C
Ki [1]: > 1 µM
Activity [2]: > 60%
Activity [3]: > 60%

CCCCCn1cc(C(=O)NC(C)C23CC4CC(CC(C4)C2)C3)c(=O)cc1C(C)(C)C (racemic)
Ki [4]: 0.548 µM
Ki [1]: 0.009 µM
Activity [2]: > 60%
Activity [3]: > 60%
EC50 [5]: 0.0471 µM
Activity [6]: 60%

CCCCCn1cc(C(=O)NC23CC4CC(CC(C4)C2)C3)c(=O)c(-c2ccccc2)c1C
Ki [1]: 0.189 µM
Activity [2]: > 60%
Activity [3]: > 60%

CCCCCn1cc(C(=O)Nc2ccccc2)c(=O)cc1C
Ki [1]: > 1 µM
Activity [2]: > 60%
Activity [3]: > 60%

Cc1cc(=O)c(C(=O)NC23CC4CC(CC(C4)C2)C3)cn1CCC1CCOCC1
Ki [1]: 0.196 µM
Activity [2]: > 60%
Activity [3]: > 60%

Cc1cc(=O)c(C(=O)NC23CC4CC(CC(C4)C2)C3)cn1CCCC(F)(F)F
Ki [4]: > 1 µM
Ki [1]: 0.00028 µM
Activity [2]: > 60%
Activity [3]: > 60%
EC50 [5]: 0.0173 µM
Ratio Ki [7]: > 3570
Activity [6]: 65.1%

CCCCCn1cc(C(=O)NCC23CC4CC(CC(C4)C2)C3)c(=O)cc1C
Ki [4]: > 1 µM
Ki [1]: 0.0152 µM
Activity [2]: > 60%
Activity [3]: > 60%
EC50 [5]: 0.0531 µM
Ratio Ki [7]: > 10
Activity [6]: 55.9%

CCCCCn1cc(C(=O)NC23CC4CC(CC(C4)C2)C3)c(=O)c(-c2ccc(C)cc2)c1C
Ki [1]: > 1 µM
Activity [2]: > 60%
Activity [3]: > 60%

CCCCCn1cc(C(=O)NC23CC4CC(CC(C4)C2)C3)c(=O)c(-c2cccc(C#N)c2)c1C
Ki [1]: > 1 µM
Activity [2]: > 60%
Activity [3]: > 60%

CCCCCn1cc(C(=O)NCC2CC2)c(=O)cc1C
Ki [1]: > 1 µM
Activity [2]: > 60%
Activity [3]: > 60%

— ChEMBL document CHEMBL2169827, “4-Oxo-1,4-dihydropyridines as selective CB₂ cannabinoid receptor ligands. Part 2: discovery of new agonists endowed with protective effect against experimental colitis” (J Med Chem, 2012)
